Substitutions are numbered along the chain they refer to. Calls of active or inactive are those of the source. The rule behind the calls is not given here.
What was measured:
[1] = molecular target: NAD-dependent protein deacetylase sirtuin-1 (Homo sapiens, UniProt Q96EB6, V445A); test: Activation of SIRT1 V445A mutant (unknown origin)
Method in brief: (§1)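 His-tagged SIRT1 Q345A or V445A mutants were made by site-directed mutagenesis and expressed in E. coli, Ni-NTA purified. They were assayed under the same screening conditions as wild type: 750 μM NAD⁺, 31.25 μM ac-RHKK_ac-AMC, pH 8.0 Tris buffer, trypsin release of AMC, ex 340 / em 490 nm. Compounds came from 3-fold DMSO dilutions. EC1.5 (50% activity increase) was taken from a dose–response fit.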

[2] = molecular target: NAD-dependent protein deacetylase sirtuin-1 (Homo sapiens, UniProt Q96EB6, Q345A); test: Activation of SIRT1 Q345A mutant (unknown origin); method in brief: as §1
Chain of NAD-dependent protein deacetylase sirtuin-1 (Homo sapiens, UniProt Q96EB6, Q345A) (Q96EB6 2-747 Q345A limits assumed): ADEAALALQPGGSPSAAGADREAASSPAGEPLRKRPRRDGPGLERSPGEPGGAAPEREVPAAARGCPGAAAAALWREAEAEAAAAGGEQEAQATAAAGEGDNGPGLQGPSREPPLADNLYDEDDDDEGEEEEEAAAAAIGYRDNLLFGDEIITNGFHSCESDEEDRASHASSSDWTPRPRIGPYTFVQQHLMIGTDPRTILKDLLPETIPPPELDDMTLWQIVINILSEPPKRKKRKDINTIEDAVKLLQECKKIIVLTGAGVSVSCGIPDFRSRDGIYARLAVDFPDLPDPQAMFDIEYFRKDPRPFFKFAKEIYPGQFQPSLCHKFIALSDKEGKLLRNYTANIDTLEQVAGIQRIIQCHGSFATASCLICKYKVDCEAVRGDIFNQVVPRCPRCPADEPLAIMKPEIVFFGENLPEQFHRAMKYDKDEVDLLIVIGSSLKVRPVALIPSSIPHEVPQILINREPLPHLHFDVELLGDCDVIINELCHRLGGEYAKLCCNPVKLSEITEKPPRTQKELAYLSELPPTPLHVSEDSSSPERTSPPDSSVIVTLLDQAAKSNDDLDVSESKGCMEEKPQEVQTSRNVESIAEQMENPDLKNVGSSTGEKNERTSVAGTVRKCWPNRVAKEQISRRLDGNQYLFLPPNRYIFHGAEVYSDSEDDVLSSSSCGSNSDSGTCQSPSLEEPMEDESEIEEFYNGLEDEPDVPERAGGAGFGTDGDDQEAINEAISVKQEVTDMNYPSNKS

[3] = molecular target: T1, NAD-dependent protein deacetylase sirtuin-1 (Homo sapiens) (UniProt Q96EB6); test: Activation of N-terminal His6-tagged SIRT1 (156 to 664 amino acid residues) (unknown origin) expressed in Escherichia coli BL21(DE3) using ac-RHKKac-AMC as substrate at 50 uM after 45 mins by fluorimetric analysis relative to control
T1 sequence (whole entry): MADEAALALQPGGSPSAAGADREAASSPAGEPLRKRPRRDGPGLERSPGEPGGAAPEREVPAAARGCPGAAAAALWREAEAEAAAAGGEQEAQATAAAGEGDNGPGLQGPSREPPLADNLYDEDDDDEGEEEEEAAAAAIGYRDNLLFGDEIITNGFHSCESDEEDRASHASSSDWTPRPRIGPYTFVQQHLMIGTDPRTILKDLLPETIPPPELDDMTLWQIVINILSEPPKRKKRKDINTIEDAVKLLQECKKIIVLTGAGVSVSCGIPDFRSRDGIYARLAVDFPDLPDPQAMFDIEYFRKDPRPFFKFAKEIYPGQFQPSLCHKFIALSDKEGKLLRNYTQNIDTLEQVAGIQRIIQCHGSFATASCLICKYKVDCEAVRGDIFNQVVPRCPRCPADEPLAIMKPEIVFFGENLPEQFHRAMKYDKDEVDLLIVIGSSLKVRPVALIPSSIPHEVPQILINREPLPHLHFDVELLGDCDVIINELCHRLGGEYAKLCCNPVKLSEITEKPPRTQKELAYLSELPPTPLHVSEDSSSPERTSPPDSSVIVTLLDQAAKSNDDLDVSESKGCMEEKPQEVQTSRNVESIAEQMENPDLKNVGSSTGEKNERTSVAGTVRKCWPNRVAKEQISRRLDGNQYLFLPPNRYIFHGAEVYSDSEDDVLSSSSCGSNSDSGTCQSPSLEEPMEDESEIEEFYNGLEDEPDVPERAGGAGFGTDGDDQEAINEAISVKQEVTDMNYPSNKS
Method in brief: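 Fluorogenic deacetylation screen: 1 μM SIRT1 with 750 μM NAD⁺ and 31.25 μM ac-RHKK_ac-AMC in Tris buffer (25 mM Tris, 137 mM NaCl, 2.7 mM KCl, 1 mM MgCl₂, pH 8.0). Compounds at 50 μM from DMSO stocks; DMSO alone as blank. Trypsin then releases AMC from deacetylated peptide; fluorescence read at 340/490 nm.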

[4] = molecular target: T2, NAD-dependent protein deacetylase sirtuin-1 (Homo sapiens, UniProt Q96EB6); test: Activation of N-terminal His6-tagged SIRT1 (156 to 664 amino acid residues) (unknown origin) expressed in Escherichia coli BL21(DE3) using ac-RHKKac-AMC as substrate after 45 mins by fluorometric analysis
T2 sequence (Q96EB6 whole entry): T1 sequence (whole entry)

[5] = Stability of the compound in cultured medium assessed as compound remaining at 100 uM after 30 mins; format: physicochemical; conditions: 6 h, in the assay text read “after 6 hrs” for “after 30 mins”
Method in brief: (§2)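 MCF-7 cells were exposed to 100 μM compound for 0–360 min. Medium and acetonitrile-treated washed cells were collected separately at each time point. Compound spiked into fresh cell-free medium and handled the same way served as control. Samples were centrifuged and quantified by reversed-phase HPLC.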

[6] = molecular target: T1, NAD-dependent protein deacetylase sirtuin-1 (Homo sapiens); test: Activation of SIRT1 in human MCF7 cells assessed as reduction in doxorubicin-induced acetyl-p53 level at 60 uM after 6 hrs by Western blotting analysis; format: cell-based
Method in brief: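 MCF-7 cells were seeded at 1 × 10⁵ per well in DMEM with 10% FCS and grown 24 h at 37 °C, 5% CO₂. Graded compound concentrations were added together with 0.1 μM TSA and 5 μM doxorubicin for 6 h. Lysate (50 μg protein) was run on a 9% gel and blotted with an anti-acetyl-p53 (Lys382) polyclonal antibody at 4 °C overnight, then HRP anti-rabbit IgG with chemiluminescence.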

MCF7 = test: Drug uptake in human MCF7 cells at 100 uM measured at 30 mins; format: ADME, cell-based; conditions: mcf7, 0.5 h; method in brief: as §2
[7] = Stability of the compound in cultured medium at 100 uM after 30 mins; format: physicochemical; conditions: 0.5 h; method in brief: as §2
[8] = Stability of the compound in fresh cell medium at 100 uM after 120 mins; format: physicochemical; conditions: 2 h; method in brief: as §2
[9] = system: NAD-dependent protein deacetylase sirtuin-1 (Homo sapiens), Q96EB6 [UNDEFINED MUTATION]; test: Ratio of EC50 for SIRT1 V445A mutant (unknown origin) to EC50 for wild type SIRT1 (unknown origin)
[10] = system: NAD-dependent protein deacetylase sirtuin-1 (Homo sapiens), Q96EB6 [UNDEFINED MUTATION]; test: Ratio of EC50 for SIRT1 Q345A mutant (unknown origin) to EC50 for wild type SIRT1 (unknown origin)
[11] = system: T3, NAD-dependent protein deacetylase sirtuin-1 (Homo sapiens), Q96EB6 [Q345A]; test: Activation of SIRT1 Q345A mutant (unknown origin) at 10 uM relative to control
T3 sequence (whole entry): T1 sequence (whole entry) with Q345A

[12] = system: T4, NAD-dependent protein deacetylase sirtuin-1 (Homo sapiens), Q96EB6 [V445A]; test: Activation of SIRT1 V445A mutant (unknown origin) at 10 uM relative to control
T4 sequence (whole entry): T1 sequence (whole entry) with V445A

Chain of NAD-dependent protein deacetylase sirtuin-1 (Homo sapiens, UniProt Q96EB6, V445A) (Q96EB6 2-747 V445A limits assumed): as the sequence (Q96EB6 2-747 Q345A limits assumed) above, with A344Q, V444A counted along it

O=C(N/N=C/c1cc(Br)c(O)c(Br)c1O)c1ccc2cc(Br)ccc2c1
EC50 [1]: 4.8 µM
EC50 [2]: 12.2 µM
max activation [3]: 647%
EC50 [4]: 2.7 µM
Stability [5]: 20 µM
Activity [6]: inactive
Drug uptake (MCF7): Active
Stability [7]: Stable
Stability [8]: Stable
Ratio EC50 [9]: 2
Ratio EC50 [10]: 4
max activation [11]: 237%
max activation [12]: 353%
